The test system of data set [1] is Candida albicans. Put plainly: Antifungal activity agaisnt Candida albicans ATCC 10231 by agar diffusion method.
Data set [2] has as its system Rattus norvegicus. Put plainly: Antiulcerogenic activity against acetic acid-induced ulcerative colitis in albino rat assessed as ulcer area at 12.5 mmol/kg, po. Format: functional. In short, it runs like this:
(§1)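 Male albino rats (190–200 g, n = 5 per group) received drug in DMSO by orogastric cannula daily for 5 days, with the last dose 2 h before colitis. After a 36 h fast and under ether, 4% acetic acid (5 ml/kg) was instilled 8 cm intrarectally. At 24 h, the distal 8 cm colon was scored for wet weight/length, ulcer area (1 mm² grid count), and ulcer index (lesion score 0–4 plus area).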

Data set [3] has as its system Staphylococcus aureus. Description: Antibacterial activity agaisnt Staphylococcus aureus MTCC 3160 by agar diffusion method. Format: functional. In short, it runs like this: (§2)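 Mueller Hinton agar (pH 7.4) was seeded with 24-h cultures adjusted to 0.5 McFarland. Compounds were prepared as 10 mg/ml stocks in DMF and added to 6 mm wells. DMF served as the negative control. Plates were incubated at 35 °C for 24 h, and the diameter of the growth inhibition zone was read in mm with a caliper.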

For data set [4], the system named is Escherichia coli. Description: Antibacterial activity agaisnt Escherichia coli MTCC 8739 by agar diffusion method. Format: functional. In short, it runs like this: as §2
In general terms: A growth-free zone around the sample is the usual read-out of agar diffusion tests.

Data set [5] can be described thus: Toxicity in po dosed albino rat. Format: organism-based. The conditions noted are these: in vivo.
Data set [6] has as its system Rattus norvegicus. Put plainly: Antiulcerogenic activity against acetic acid-induced ulcerative colitis in albino rat assessed as ratio of wet weight and length at 12.5 mmol/kg, po. Format: functional. The procedure, abridged: as §1
Data set [7] relates to Bacillus subtilis. Put plainly: Antibacterial activity agaisnt Bacillus subtilis MTCC 1456 by agar diffusion method. Format: functional. The procedure, abridged: as §2
Data set [8] has as its system Rattus norvegicus. Put plainly: Antiulcerogenic activity against acetic acid-induced ulcerative colitis in albino rat assessed as ulcer index at 12.5 mmol/kg, po. Format: functional. The procedure, abridged:
as §1

Consider `COc1c(C(=O)O)c(O)cc2occc12`, for which the “diameter of the inhibition zone (DIZ)” value in data set [1] stood at 8 mm.
One may read the LD50 as the dose at which mortality reaches 50%. Lower therefore signals greater toxicity. Turning to `COc1c(C(=O)O)c(O)c(/N=N/c2ccccc2)c2occc12`, the ulcer area in data set [2] turned out to be 2.6 cm2. Also, the “diameter of the inhibition zone (DIZ)” value is on record as 8 mm in data set [3], 10 mm in data set [4], 10 mm in data set [7] and 18 mm in data set [1]. In data set [5], this molecule came in with an LD50 of 410 mg/kg. Further, the Ratio in data set [6] was found to be 84.5. In addition, the Activity in data set [8] worked out at 4.8 no unit.
`COc1ccc(NS(=O)(=O)c2c(O)c(C(=O)O)c(OC)c3ccoc23)cc1`: the ulcer area in data set [2] turned out to be 5.1 cm2. In data set [5], the LD50 is 396 mg/kg. For the same molecule, the Ratio in data set [6] is reported as 120.1. Moreover, the “diameter of the inhibition zone (DIZ)” value in data set [7] is on record as 10 mm; in data set [1], 8 mm. In addition, the Activity in data set [8] is 8.7 no unit.
For the molecule `COc1c(C(=O)O)c(O)c(S(N)(=O)=O)c2occc12`, the ulcer area in data set [2] stood at 4.4 cm2. In addition, the “diameter of the inhibition zone (DIZ)” value in data set [3] was 8 mm; in data set [4], 8 mm; in data set [7], 8 mm; in data set [1], 14 mm. In addition, the LD50 in data set [5] is 400 mg/kg. Besides, in data set [6], the Ratio was 103.4. Further, in data set [8], the Activity turned out to be 7.4 no unit.
Take `COc1c(C(=O)O)c(O)c(N)c2occc12`: in data set [2], the ulcer area stood at 3.3 cm2. In addition, the “diameter of the inhibition zone (DIZ)” value in data set [3] stood at 8 mm; in data set [4] it was 10 mm; in data set [7] it was 8 mm; in data set [1] it was 8 mm. For the same molecule, in data set [5], the LD50 was 396 mg/kg. For the same molecule, the Ratio in data set [6] is on record as 90. In addition, the Activity in data set [8] was 5.5 no unit.
`COc1c(C(=O)O)c(O)c(NS(=O)(=O)c2ccc(C)cc2)c2occc12`: the ulcer area in data set [2] amounted to 4.3 cm2. For the same molecule, the LD50 in data set [5] was 400 mg/kg. Besides, in data set [6], the Ratio worked out at 98.6. The “diameter of the inhibition zone (DIZ)” value in data set [7] is reported as 10 mm; in data set [1] it was 15 mm. The Activity in data set [8] turned out to be 7.6 no unit.
For the molecule `COc1c(C(=O)O)c(O)c(S(=O)(=O)Cl)c2occc12`, the ulcer area in data set [2] is 4.7 cm2. In addition, the “diameter of the inhibition zone (DIZ)” value in data set [3] is given as 8 mm; in data set [4] it was 8 mm; in data set [7], 8 mm; in data set [1], 20 mm. Moreover, the median lethal dose (LD50) in data set [5] turned out to be 390 mg/kg. In addition, the Ratio in data set [6] came out at 112. Moreover, the Activity in data set [8] was found to be 8.1 no unit.
Turning to `COc1c(C(=O)O)c(O)c(NS(=O)(=O)c2ccc(Cl)cc2)c2occc12`, in data set [2], the ulcer area is 2.6 cm2. In data set [5], this molecule registered an LD50 of 390 mg/kg. Moreover, the Ratio in data set [6] came to 86.4. The “diameter of the inhibition zone (DIZ)” value amounted to 12 mm in data set [7] and 8 mm in data set [1]. Further, the Activity in data set [8] is 4.6 no unit.
With `COc1c(C(=O)O)c(O)c(S(=O)(=O)Nc2ccc(C)cc2)c2occc12`, the ulcer area in data set [2] is 4.7 cm2. The “diameter of the inhibition zone (DIZ)” value in data set [3] was 8 mm; in data set [4], 12 mm; in data set [1], 10 mm. In data set [5], this molecule came in with an LD50 of 396 mg/kg. In data set [6], the Ratio is listed as 111. Further, in data set [8], the Activity amounted to 8.1 no unit.
Take `COc1c(C(=O)O)c(O)c(S(=O)(=O)Nc2ccc(Cl)cc2)c2occc12`: the ulcer area in data set [2] was 4.8 cm2. The “diameter of the inhibition zone (DIZ)” value in data set [4] and in data set [1] was 12 mm in each case. The same molecule had a median lethal dose (LD50) in data set [5] of 410 mg/kg. For the same molecule, the Ratio in data set [6] came to 112. Besides, the Activity in data set [8] is 8.2 no unit.
With `C[C@@H]1[C@H](O)[C@@H](C)/C=C/C=C/C=C/C=C/C=C/C=C/C=C/[C@H](O[C@@H]2O[C@H](C)[C@@H](O)[C@H](N)[C@@H]2O)C[C@@H]2O[C@](O)(C[C@@H](O)C[C@@H](O)[C@H](O)CC[C@@H](O)C[C@@H](O)CC(=O)O[C@H]1C)C[C@H](O)[C@H]2C(=O)O` [AMPHOTERICIN B], the “diameter of the inhibition zone (DIZ)” value in data set [1] turned out to be 20 mm.
On to `COc1c(C(=O)O)c(O)c(S(=O)(=O)Nc2ccc(Cl)cc2Cl)c2occc12`, for which, in data set [2], the ulcer area was determined as 4.8 cm2. This molecule showed an LD50 in data set [5] of 410 mg/kg. Also, the Ratio in data set [6] is recorded as 110. Also, the Activity in data set [8] was found to be 8.2 no unit. In addition, in data set [1], the “diameter of the inhibition zone (DIZ)” value was determined as 8 mm.
Turning to `COc1c(C(=O)O)c(O)c(/N=N/c2ccc(S(=O)(=O)Nc3ccccn3)cc2)c2occc12`, the ulcer area in data set [2] was found to be 3.9 cm2. Further, the “diameter of the inhibition zone (DIZ)” value in data set [3] was 10 mm; in data set [4], 12 mm; in data set [7], 12 mm; in data set [1], 22 mm. The molecule further had a 50% lethal dose (LD50) in data set [5] of 410 mg/kg. In addition, in data set [6], the Ratio is on record as 95.2. The Activity in data set [8] was found to be 6.7 no unit.
Turning to `O=C(O)c1cc(/N=N/c2ccc(S(=O)(=O)Nc3ccccn3)cc2)ccc1O` [SULFASALAZINE], in data set [2], the ulcer area turned out to be 2.1 cm2. The “diameter of the inhibition zone (DIZ)” value turned out to be 30 mm in data set [3], 8 mm in data set [4], 25 mm in data set [7] and 7 mm in data set [1]. The Ratio in data set [6] is 79. Also, the Activity in data set [8] amounted to 3.7 no unit.
Consider `COc1c(C(=O)O)c(O)c(NS(=O)(=O)c2ccccc2)c2occc12`, for which, in data set [2], the ulcer area is 4.4 cm2. This molecule registered an LD50 in data set [5] of 400 mg/kg. For the same molecule, the Ratio in data set [6] is listed as 99.1. Also, the “diameter of the inhibition zone (DIZ)” value in data set [7] and in data set [1] was 10 mm each time. Besides, the Activity in data set [8] turned out to be 7.4 no unit.
Turning to `COc1c(C(=O)O)c(O)c(S(=O)(=O)Nc2ccccc2)c2occc12`, in data set [2], the ulcer area stood at 5.1 cm2. The same molecule had an LD50 in data set [5] of 396 mg/kg. In addition, in data set [6], the Ratio was 119.9. The “diameter of the inhibition zone (DIZ)” value in data set [7] stood at 12 mm; in data set [1], 15 mm. Also, in data set [8], the Activity came out at 8.5 no unit.

The record behind these values is ChEMBL document CHEMBL1240431, “Design, synthesis and anti-ulcerogenic effect of some of furo-salicylic acid derivatives on acetic acid-induced ulcerative colitis” (Eur J Med Chem, 2010).
